Experimental data: ChEMBL document CHEMBL1177719 (J Med Chem, 2010)
The source made the active and inactive calls. The calls are words filed in the database; no cut-off is given here.

Key:
RAW264.7 [1] = experiment: Inhibition of LPS-induced iNOS expression in mouse RAW264.7 cells at 34 uM treated 15 mins before LPS challenge measured after 18 hrs by Western blotting; assay type: functional, cell-based
In short: (§1)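 RAW 264.7 cells pretreated 15 min with compound (34 μM), then LPS 1 μg/mL for 18 h. Lysates (30 μg protein) run on 8% SDS-PAGE and transferred to PVDF. Blocked in 5% milk/TBST, probed for iNOS and COX-2 with HRP secondary, ECL detection, β-actin internal control. Band density relative to LPS-treated control; duplicate experiments.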

[2] = target: NAD(P)H dehydrogenase [quinone] 1 (Mus musculus) (UniProt Q64669); experiment: Induction of quinone reductase 1 in mouse Hepa 1c1c7 cells assessed as drug level required to double enzyme activity by MTT assay
NAD(P)H dehydrogenase [quinone] 1 (Mus musculus), sequence (Q64669 whole entry): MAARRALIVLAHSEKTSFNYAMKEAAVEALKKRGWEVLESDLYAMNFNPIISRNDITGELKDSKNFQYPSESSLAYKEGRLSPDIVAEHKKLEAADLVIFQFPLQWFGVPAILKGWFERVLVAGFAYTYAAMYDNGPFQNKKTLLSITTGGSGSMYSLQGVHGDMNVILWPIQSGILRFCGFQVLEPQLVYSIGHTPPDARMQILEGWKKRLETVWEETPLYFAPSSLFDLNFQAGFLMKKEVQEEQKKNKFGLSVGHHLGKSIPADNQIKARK

[3] = Antioxidant activity assessed as DPPH scavenging activity at 340 uM after 30 mins; assay type: functional
HL-60 = experiment: Cell cycle arrest in human HL60 cells assessed as accumulation at sub-G1 phase at 34 uM after 24 hrs by flow cytometry; assay type: functional
In short: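 HL-60 cells (2 × 10⁵/well) exposed to samples for 24 h, then stained with NIM-DAPI nuclear isolation medium. Read by flow cytometry under UV excitation; percentage of cells in subG₁ taken from the DNA histogram.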

[4] = target: T1, Prostaglandin G/H synthase 1 (Ovis aries) (UniProt P05979); experiment: Inhibition of sheep seminal vesicles COX1 assessed as PGE2 production at 34 uM after 10 mins by ELISA relative to control
T1 sequence (whole entry): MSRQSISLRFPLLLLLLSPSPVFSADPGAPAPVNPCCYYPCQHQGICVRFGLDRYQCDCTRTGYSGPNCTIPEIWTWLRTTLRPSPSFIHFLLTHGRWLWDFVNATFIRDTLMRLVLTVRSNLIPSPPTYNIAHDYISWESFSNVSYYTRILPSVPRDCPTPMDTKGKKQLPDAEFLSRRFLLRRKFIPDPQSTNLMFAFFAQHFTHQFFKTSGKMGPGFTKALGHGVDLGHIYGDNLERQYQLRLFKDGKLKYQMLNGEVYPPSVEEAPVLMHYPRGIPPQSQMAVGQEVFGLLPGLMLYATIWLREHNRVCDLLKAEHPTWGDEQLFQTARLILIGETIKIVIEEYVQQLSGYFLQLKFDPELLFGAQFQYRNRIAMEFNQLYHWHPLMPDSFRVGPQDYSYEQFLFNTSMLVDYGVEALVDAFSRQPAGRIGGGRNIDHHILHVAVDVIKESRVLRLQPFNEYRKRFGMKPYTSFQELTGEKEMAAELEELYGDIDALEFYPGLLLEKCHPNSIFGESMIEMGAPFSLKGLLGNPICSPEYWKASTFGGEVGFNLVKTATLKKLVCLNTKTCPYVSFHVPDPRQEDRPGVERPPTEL
In short: (§2)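 Sheep seminal vesicle COX-1; reaction started with arachidonic acid, 10 min at room temperature, stopped with 27.8 μM indomethacin. PGE₂ quantified by competitive ELISA (PGE₂-acetylcholinesterase tracer, Ellman's reagent, 412 nm) against a PGE₂ standard curve. Result as % of solvent control; IC₅₀ from dose-response curves.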

[5] = Inhibition of TNF-alpha-induced NF-kappaB activity expressed in HEK293 cells after 48 hrs by luciferase reporter gene assay; assay type: cell-based; settings: HEK293, 48 h
[6] = target: T2, Prostaglandin G/H synthase 2 (Homo sapiens, UniProt P35354); experiment: Inhibition of human recombinant COX2 assessed as PGE2 production after 10 mins by ELISA
T2 sequence (P35354 whole entry): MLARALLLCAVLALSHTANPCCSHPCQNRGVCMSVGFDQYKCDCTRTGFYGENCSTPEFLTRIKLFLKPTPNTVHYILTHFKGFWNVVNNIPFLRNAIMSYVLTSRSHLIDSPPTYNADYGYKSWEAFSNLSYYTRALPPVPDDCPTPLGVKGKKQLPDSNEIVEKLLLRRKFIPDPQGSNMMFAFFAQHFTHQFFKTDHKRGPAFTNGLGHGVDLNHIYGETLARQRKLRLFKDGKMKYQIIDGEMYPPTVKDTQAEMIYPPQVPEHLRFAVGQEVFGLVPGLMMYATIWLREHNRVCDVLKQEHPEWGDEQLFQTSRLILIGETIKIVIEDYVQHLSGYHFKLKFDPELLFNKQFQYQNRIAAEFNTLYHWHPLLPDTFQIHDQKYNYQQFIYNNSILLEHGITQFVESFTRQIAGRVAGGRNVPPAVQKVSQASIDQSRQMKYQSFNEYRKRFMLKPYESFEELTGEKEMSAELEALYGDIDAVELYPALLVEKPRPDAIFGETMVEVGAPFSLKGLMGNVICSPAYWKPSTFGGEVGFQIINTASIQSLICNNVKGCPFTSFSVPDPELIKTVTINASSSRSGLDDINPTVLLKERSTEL

[7] = target: T3, Prostaglandin G/H synthase 1 (Ovis aries, UniProt P05979); experiment: Inhibition of sheep seminal vesicles COX1 assessed as PGE2 production after 10 mins by ELISA; in short: as §2
T3 sequence (P05979 whole entry): T1 sequence (whole entry)

MCF7 [8] = experiment: Cytotoxicity against human MCF7 cells assessed as cell survival at 20 ug/ml after 72 hrs by sulforhodamine B method; assay type: functional; settings: MCF7, 72 h, read-out: Activity
In short: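 Sulforhodamine B assay. KB or MCF7 cells plated with samples and held 72 h at 37 °C, 5% CO₂. Fixed 1 h in 10% trichloroacetic acid, stained with 0.4% SRB in 1% acetic acid, dye taken up in 10 mM Tris.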

[9] = Chemical stability assessed as degradation after 24 hrs by LC/MS/MS analysis; assay type: physicochemical
In short: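 Compound held 24 h at 37 °C in RPMI 1640 culture medium, the medium used for the MCF7 uptake work; remaining amount sampled at 0, 12 and 24 h as % of starting level; three runs.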

RAW264.7 [10] = experiment: Inhibition of LPS-induced COX2 expression in mouse RAW264.7 cells at 34 uM treated 15 mins before LPS challenge measured after 18 hrs by Western blotting relative to control; assay type: functional; in short: as §1
MCF7 [11] = experiment: Cellular uptake in human MCF7 cells assessed per millions cells at 50 uM after 24 hrs by LC/MS/MS analysis; assay type: ADME, cell-based; settings: mcf7, 24 h
[12] = Antioxidant activity assessed as DPPH scavenging activity after 30 mins; assay type: functional

O=S(=O)([O-])Oc1ccc(/C=C/c2cc(O)cc(O)c2)cc1.[K+]
inhibition (RAW264.7 [1]): Active
CD [2]: > 6.9 µM
inhibition [3]: 42.8%
Activity (HL-60): 2.22%
inhibition [4]: 63.2%
IC50 [5]: 18.2 µM
IC50 [6]: 8.95 µM
IC50 [7]: 5.55 µM
viability at 20 µg/mL (MCF7 [8]): 103%
Stability [9]: Stable

O=S(=O)([O-])Oc1ccc(/C=C/c2cc(OS(=O)(=O)[O-])cc(OS(=O)(=O)[O-])c2)cc1.[K+].[K+].[K+]
CD [2]: > 11.7 µM
inhibition [3]: 0.4%
inhibition [4]: 37.8%
fold change (FC) (RAW264.7 [10]): 0.69
viability at 20 µg/mL (MCF7 [8]): 107%

O=S(=O)([O-])Oc1cc(/C=C/c2ccc(O)cc2)cc(OS(=O)(=O)[O-])c1.[K+].[K+]
CD [2]: > 10.1 µM
inhibition [3]: 14.5%
inhibition [4]: 30.9%
fold change (FC) (RAW264.7 [10]): 0.76
Drug uptake (MCF7 [11]): Active
viability at 20 µg/mL (MCF7 [8]): 97.2%

O=S(=O)([O-])Oc1cc(O)cc(/C=C/c2ccc(O)cc2)c1.[K+]
inhibition (RAW264.7 [1]): Active
CD [2]: 2.6 µM
inhibition [3]: 68%
inhibition [4]: 74.3%
IC50 [6]: 7.53 µM
IC50 [7]: 3.6 µM
viability at 20 µg/mL (MCF7 [8]): 51.7%
IC50 [12]: 219 µM
